# Experimental data from different studies.
# Lines come from different studies, so protocols differ.
# Cell line: MCF7
# Read-out: cell growth or viability
SMILES,assay,setting,IC50 [µM]
C=CC(=O)Nc1cc(Nc2nccc(-c3cn(C)c4ccccc34)n2)c(OC)cc1N(C)CCN(C)C,MTS,72 h,8.34
COc1cc2ncnc(N(C)c3ccc4c(c3)/C(=C/c3cccc(Cl)c3)C(=O)N4C)c2cc1OC,MTT,,6.53
Cc1nc2ccc(CN(C)c3ccc(C(=O)N[C@@H](CCC(=O)O)C(=O)O)s3)cc2c(=O)[nH]1,MTT,48 h,1.98
Cc1nc(N(C)c2ccc3c(c2)/C(=C/c2ccccc2Cl)C(=O)N3C)c2ccccc2n1,MTT,,10.8
COc1ccc(-c2cc(-c3ccccc3Cl)c3c(=O)n(C)c(=O)n(C)c3n2)cc1,MTT,48 h,21.5
Cc1nc(Nc2ccc3c(c2)C(C)(C)C(=O)N3C)c2ccccc2n1,MTT,,36.3
Cc1ccc(-c2cc(-c3ccc(Cl)c(F)c3)c3c(=O)n(C)c(=O)n(C)c3n2)cc1,MTT,48 h,37
COc1cc2c3c(n(CCCn4ccnc4)c(=O)c2cc1OC)-c1nc2c(cc1C3=O)OCO2,,72 h,0.372
Cc1nc(N(Cc2ccccc2)c2ccc3c(c2)/C(=C/c2ccccc2)C(=O)N3Cc2ccccc2)c2ccccc2n1 (mixture of isomers),MTT,,0.89
COc1cc2c3c(n(CCCN4CCOCC4)c(=O)c2cc1OC)-c1nc2c(cc1C3=O)OCO2,,72 h,0.936
COc1ccc(-c2cc(-c3c(OC)cccc3OC)c3c(=O)n(C)c(=O)n(C)c3n2)cc1,MTT,48 h,11.3
CC(C)NCC(COc1cccc2ccccc12)OC(=O)C=Cc1ccc(O)c(O)c1 (centres unmarked),MTT,,5.37
Cc1nc(NC(=O)N2CCC[C@H]2C(N)=O)sc1-c1ccnc(C(C)(C)C(F)(F)F)c1,MTT,,1.89
O=c1nc(-c2ccc(Nc3nnc(-c4ccc(Cl)cc4)c4ccccc34)cc2)cc(-c2ccccc2)[nH]1,MTT,72 h,0.16
COc1ccc(-c2cc(-c3ccccc3Cl)c3c(=O)[nH]c(=O)[nH]c3n2)cc1,MTT,48 h,17.5
Cc1ccccc1NC(=O)C=Cc1ccc(O)c(O)c1,MTT,,44.5
COc1ccc(-c2cc(-c3ccc(OC)cc3)c3c(=O)[nH]c(=O)[nH]c3n2)cc1,MTT,48 h,8.38
O=C(CCn1c(=O)ccc2ccccc21)N1CCOCC1,MTT,48 h,9.77
Cc1nc(Nc2ccc3c(c2)CC(=O)N3)c2ccccc2n1,MTT,,31.3
O=C(C=Cc1ccc(O)c(O)c1)OCc1ccccc1,MTT,,85.2
